Key:
[1] = test system: Mus musculus; assay: Skin uptake in C3H mice bearing RIF tumors, determined by in vivo reflectance spectroscopy following 5.0 umol/kg administration.; format: functional
Method in brief: (§1)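 Photosensitizer given iv at 5.0 µmol/kg to C3H mice bearing RIF tumors, anesthetized with ketamine xylazine ip. Scattered-light spectrum from tissue was recorded before and after injection. The in vivo drug absorption was taken as the ratio of post- to pre-injection spectra. Tumor and skin were compared at 24 h postinjection.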

[2] = Tumor and skin uptake ratio of the compound; format: functional
Method in brief: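 C3H mice bearing RIF tumors, anesthetized with ketamine xylazine ip; photosensitizer given iv at 5.0 µmol/kg. Uptake measured by in vivo reflectance spectroscopy: light scattered by tissue recorded before and after injection, and drug absorption taken as the postinjection/preinjection spectral ratio. Tumor versus skin uptake compared at 24 h postinjection.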

[3] = Partition coefficient (logP); format: physicochemical; details: octanol/water
[4] = test system: Mus musculus; assay: Tumor uptake in C3H mice bearing RIF tumors, determined by in vivo reflectance spectroscopy following 5.0 umol/kg administration.; format: functional; method in brief: as §1

SMILES | logP [3] | logP ([3]; read-out: logP) | Skin uptake [1] | Ratio [2] | Tumor uptake [4]
CCCCCCCCCCN1C(=O)c2c3nc(cc4nc(cc5[nH]c(cc6[nH]c2c(c6C)C1=O)c(CC)c5C)C(C(C)OCCC)=C4C)[C@@H](C)[C@@H]3CCC(=O)OC (stereo not given in full) | 10.83 |  | 6.09 µM | 1.89 | 11.5 µM
CCCCCCCCCCCCOC(C)C1=C(C)c2cc3nc(c4c5[nH]c(cc6[nH]c(cc1n2)c(C)c6CC)c(C)c5C(=O)N(CCCCCCCCCCCC)C4=O)[C@@H](CCC(=O)OC)[C@@H]3C (stereo not given in full) |  |  | 2.7 µM | 1.87 | 5.04 µM
CCCCCCCOC(C)C1=C(C)c2cc3nc(c4c5[nH]c(cc6[nH]c(cc1n2)c(C)c6CC)c(C)c5C(=O)N(CCCCCC)C4=O)[C@@H](CCC(=O)OC)[C@@H]3C (stereo not given in full) |  |  | 2.6 µM | 3.15 | 8.2 µM
CCCCCCCCCCN1C(=O)c2c3nc(cc4nc(cc5[nH]c(cc6[nH]c2c(c6C)C1=O)c(CC)c5C)C(C(C)OCCCCCC)=C4C)[C@@H](C)[C@@H]3CCC(=O)OC (stereo not given in full) |  |  | 1.8 µM | 2.88 | 5.18 µM
CCCCCCCN1C(=O)c2c3nc(cc4nc(cc5[nH]c(cc6[nH]c2c(c6C)C1=O)c(CC)c5C)C(C(C)OCCCCCC)=C4C)[C@@H](C)[C@@H]3CCC(=O)OC (stereo not given in full) | 10.83 |  | 2.95 µM | 2.73 | 8.04 µM
CCCCCCCCCCOC(C)C1=C(C)c2cc3nc(c4c5[nH]c(cc6[nH]c(cc1n2)c(C)c6CC)c(C)c5C(=O)N(CCCCCCCCCC)C4=O)[C@@H](CCC(=O)OC)[C@@H]3C (stereo not given in full) |  |  | 1.73 µM | 3.21 | 5.56 µM
CCCCCCCCCCOC(C)C1=C(C)c2cc3nc(c4c5[nH]c(cc6[nH]c(cc1n2)c(C)c6CC)c(C)c5C(=O)N(CCC)C4=O)[C@@H](CCC(=O)OC)[C@@H]3C (stereo not given in full) | 10.68 |  | 4.28 µM | 2.4 | 10.26 µM
CCCCCCCCCCCCN1C(=O)c2c3nc(cc4nc(cc5[nH]c(cc6[nH]c2c(c6C)C1=O)c(CC)c5C)C(C(C)OCCCCCC)=C4C)[C@@H](C)[C@@H]3CCC(=O)OC (stereo not given in full) |  |  | 2 µM | 2.39 | 4.77 µM
CCCCCCCCCCCCOC(C)C1=C(C)c2cc3nc(c4c5[nH]c(cc6[nH]c(cc1n2)c(C)c6CC)c(C)c5C(=O)N(CCCCCC)C4=O)[C@@H](CCC(=O)OC)[C@@H]3C (stereo not given in full) |  |  | 4.3 µM | 2.19 | 9.4 µM
CCCCCCCCCOC(C)C1=C(C)c2cc3nc(c4c5[nH]c(cc6[nH]c(cc1n2)c(C)c6CC)c(C)c5C(=O)N(CCCCCC)C4=O)[C@@H](CCC(=O)OC)[C@@H]3C (stereo not given in full) | 11.85 |  | 3.54 µM | 3.02 | 10.7 µM

Second part, led by results:

logP [3] | logP ([3]; read-out: logP) | SMILES | Skin uptake [1] | Ratio [2] | Tumor uptake [4]
 | 8.79 | CCCCCCN1C(=O)c2c3nc(cc4nc(cc5[nH]c(cc6[nH]c2c(c6C)C1=O)c(CC)c5C)C(C(C)OCCC)=C4C)[C@@H](C)[C@@H]3CCC(=O)OC (stereo not given in full) | 6.29 µM | 2.19 | 13.8 µM
10.88 |  | CCCCCCCCCCCCN1C(=O)c2c3nc(cc4nc(cc5[nH]c(cc6[nH]c2c(c6C)C1=O)c(CC)c5C)C(C(C)OC)=C4C)[C@@H](C)[C@@H]3CCC(=O)OC (stereo not given in full) | 5.8 µM | 2.67 | 15.48 µM
 | 7.82 | CCCCCCN1C(=O)c2c3nc(cc4nc(cc5[nH]c(cc6[nH]c2c(c6C)C1=O)c(CC)c5C)C(C(C)OC)=C4C)[C@@H](C)[C@@H]3CCC(=O)OC (stereo not given in full) | 4.5 µM | 2.24 | 10.1 µM
 | 5.32 | CCc1c(C)c2cc3[nH]c(cc4nc(c5c6nc(cc1[nH]2)C(C)=C6C(=O)N(C)C5=O)[C@@H](CCC(=O)OC)[C@@H]4C)c(C)c3C(C)OC (stereo not given in full) | 0.1 µM | 2.87 | 0.3 µM
 | 7.67 | CCCCCCOC(C)C1=C(C)c2cc3nc(c4c5[nH]c(cc6[nH]c(cc1n2)c(C)c6CC)c(C)c5C(=O)N(C)C4=O)[C@@H](CCC(=O)OC)[C@@H]3C (stereo not given in full) | 1.78 µM | 3.61 | 6.42 µM
10.73 |  | CCCCCCCCCCCCOC(C)C1=C(C)c2cc3nc(c4c5[nH]c(cc6[nH]c(cc1n2)c(C)c6CC)c(C)c5C(=O)N(C)C4=O)[C@@H](CCC(=O)OC)[C@@H]3C (stereo not given in full) | 1.74 µM | 3.57 | 6.21 µM
 | 7.26 | CCCOC(C)C1=C(C)c2cc3nc(c4c5[nH]c(cc6[nH]c(cc1n2)c(C)c6CC)c(C)c5C(=O)N(CCC)C4=O)[C@@H](CCC(=O)OC)[C@@H]3C (stereo not given in full) | 4.8 µM | 2.19 | 10.5 µM
 | 8.79 | CCCCCCOC(C)C1=C(C)c2cc3nc(c4c5[nH]c(cc6[nH]c(cc1n2)c(C)c6CC)c(C)c5C(=O)N(CCC)C4=O)[C@@H](CCC(=O)OC)[C@@H]3C (stereo not given in full) | 1.48 µM | 3.34 | 4.95 µM
10.32 |  | CCCCCCOC(C)C1=C(C)c2cc3nc(c4c5[nH]c(cc6[nH]c(cc1n2)c(C)c6CC)c(C)c5C(=O)N(CCCCCC)C4=O)[C@@H](CCC(=O)OC)[C@@H]3C (stereo not given in full) | 2.3 µM | 3.17 | 7.3 µM
